A selection: hits, their analogues and other compounds. The true share with any hit is near 4.8%.
Jurkat NFkB inh: inhibitors of induced NF-kB luciferase reporter, primary screen, TCR NF-kB activation inhibitor project, cell-based, luminescence, uHTS | actives 0.53% (n = 330,000) | Jurkat, PMA/ionomycin-induced NF-kB luciferase reporter | AID 435003, 2010 | inhibition, % at 4 µM; in the data active means inhibition above about 50%
HSF1 inhib: HSF1 inhibitors in luciferase reporter cells, primary screen, cell-based, NIH3T3, luminescence; NIH3T3-HGL HSE-luciferase, MG132-induced, luminescence 8 h; active compounds read low; activity change, negative = inhibition, % at 7.5 µM (by protocol); actives 0.77% (n = 300,000); AID 2098, 2009;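 active means more than half of replicate wells show activity change below -50%, luminescence cut by over half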;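 further: luciferase reports HSF-1 transcriptional activity via heat shock element; 0% = median of DMSO wells and -100% = zero luminescence signal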
GPR7 antag: GPR7 receptor antagonists, primary screen, cell-based, fluorescence, single concentration; Neuropeptides B/W receptor type 1 (Homo sapiens), P48145; GPR7-expressing cells, fluorescence antagonist assay; inhibition, % at 4.4 µM; actives 1.1% (n = 290,000); AID 1861, 2009; in the data active means inhibition above about 16%, passing the limit was not always enough;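 further: cells stimulated with the agonist NPW; 0% = agonist with vehicle and 100% = vehicle without agonist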
Target sequence (P48145 whole entry, looked up): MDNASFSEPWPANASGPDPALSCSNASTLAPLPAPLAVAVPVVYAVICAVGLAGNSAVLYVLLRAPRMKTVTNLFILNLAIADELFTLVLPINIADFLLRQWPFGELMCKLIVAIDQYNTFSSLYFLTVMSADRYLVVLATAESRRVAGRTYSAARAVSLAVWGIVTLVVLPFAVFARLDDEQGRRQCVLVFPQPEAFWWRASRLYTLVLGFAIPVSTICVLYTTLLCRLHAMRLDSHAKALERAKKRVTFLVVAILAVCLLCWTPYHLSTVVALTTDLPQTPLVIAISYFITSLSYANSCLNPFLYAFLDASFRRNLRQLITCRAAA
T cruzi repl: inhibitors of intracellular T. cruzi growth, primary screen, luminescence, NIH3T3 host cells; T. cruzi beta-gal in NIH3T3, 90 h; actives 1.4% (n = 300,000); inhibition, % (no concentration beside the values);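 active means mean inhibition across valid replicates above about 55%, limit read from the data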;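 further: signal also drops with host cell toxicity which is not excluded here; 0% = plate median of DMSO wells and 100% = zero luminescence signal; higher percent means less beta-gal luminescence so fewer parasites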
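Material: NIH/3T3 host cells with β-galactosidase reporter T. cruzi; Input: 5,000 host fibroblasts per well; Medium: DMEM, 2% fetal bovine serum; Compound: 50 nL DMSO compound solution per well; Schedule: 3 h host attachment, then at least 90 h co-culture; Detection: luminescent β-galactosidase signal after 60 min lysis.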
697 NFkB inh: inhibitors of PMA/ionomycin-induced NF-kB reporter, 697 cells, primary screen, B-cell NF-kB inhibitor project, cell-based, luminescence, uHTS. actives 0.33% (n = 330,000). inhibition, % at 4 µM. 697 B-cell NF-kB luciferase reporter, 16 h; in the data active means inhibition above about 35%
HSF1 activator: HSF-1 activators, primary screen, NIH3T3-HGL cells, MG132 stress, luminescence, single point | NIH3T3-HGL HSF-1 luciferase reporter, 8 h; 100% = twice DMSO control signal | AID 504408, 2011 | actives 1.7% (n = 300,000) | activation, % at 9 µM;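 active means mean replicate activation of at least 50% with a set share of replicates each reaching 50%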;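 further: 0% = median of the neutral control wells and 100% = twice that signal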
Active calls of the source: *; x = no result given.

SMILES	Jurkat NFkB inh	HSF1 inhib	GPR7 antag	T cruzi repl	697 NFkB inh	HSF1 activator
c1ccc(CNc2nc(N3CCN(Cc4ccccc4)CC3)nc3ccccc23)cc1	8.0	-54.6*	-3.7	24.0	-29.2	-65.1
O=C(Cc1cccs1)NCc1cccc(CNC(=O)Cc2cccs2)c1	-7.4	11.2	4.6	0.0	-6.8	18.7
O=C(Nc1ccccc1N1CCN(C(=O)c2ccc(Cl)cc2)CC1)c1ccc(Br)cc1	-8.9	16.8	-7.8	64.1*	12.5	31.6
COCCNc1c2c(nc3c(-c4ccccc4)c(C)nn13)CCC2	-5.7	x	-15.5	x	-1.6	x
CCc1ccc(/C=C2\Oc3cc(OC(=O)N4CCOCC4)ccc3C2=O)cc1	7.0	-75.8*	-5.1	19.5	-44.4	-81.1
Nc1cccc(CCc2ccncc2)c1	-33.1	1.8	-3.2	51.8	-54.7	-5.7
CCOC(=O)c1c(NC(=O)C2=C(C)NC(=S)NC2c2ccccc2C(F)(F)F)sc(C)c1C (stereo not given)	9.6	16.2	-3.0	62.4*	-9.3	31.8
COC(=O)c1[nH]c2ccc(C)cc2c1NC(=O)CN1CCc2cc(OC)c(OC)cc2C1	-8.8	-8.1	2.3	6.1	2.6	7.1
Cc1ccc(NC(=O)COC(=O)CCc2c(C)nc3ncnn3c2C)cc1	4.5	x	x	x	1.9	x
CCc1nn(C(CC)C(=O)NCc2cccc(OC)c2OC)c(=O)c2cc3occc3n12 (stereo not given)	12.4	20.1	-0.5	-6.5	11.7	66.8*
Cc1ccc(C(=O)/C=C/c2cn(CN3CCN(C)CC3)c3ccccc23)cc1	7.9	25.5	9.9	15.3	-89.7	59.7*
O=C(c1ccc([N+](=O)[O-])cc1)N1CCN(c2ncc(Br)cn2)CC1	-17.9	-75.8*	20.3	-2.3	-11.3	-82.2
CCCc1ccc2oc(C(=O)NCCN3CCCC(O)C3)c(C)c2c1 (stereo not given)	-22.2	33.2	9.1	4.3	-44.3	62.0*
Cc1ccc(C)c(N2CCN(C(=O)c3ccc(NC4=NC5CS(=O)(=O)CC5S4)cc3)CC2)c1 (stereo not given)	7.6	-0.6	-5.4	-13.9	6.2	-2.8
CC(=O)Nc1ccc(C2=NN(Cc3nnc(-c4ccccc4)o3)C(=O)SC2)cc1	26.5	41.4	-1.2	11.2	-50.7	88.1*
COc1ccc(Cl)cc1C(=O)C1CCCN(Cc2cnc(N3CCOCC3)s2)C1 (stereo not given)	-10.0	1.5	-0.8	71.6*	3.7	3.0
Cc1cccc(CSc2nc3c(c(-c4cccs4)c2C#N)CN(C)CC3)c1	-6.9	46.8	-10.7	57.5*	23.1	77.1*
CC(C)CN1C(=O)c2ccc(C(=O)Nc3ccc(OCC(=O)O)cc3)cc2C1=O	-13.5	-10.1	-8.2	-1.8	-8.3	-13.9
Cc1cc(C)c(OCC(=O)Nc2nc3ccccc3[nH]2)c(C)c1	1.4	0.6	-0.8	19.2	16.9	13.2
CC(=O)Nc1ccc(C2=NN(CC#N)C(=O)SC2)cc1	-14.7	-6.0	-1.9	-12.5	-14.7	-13.7
CCOC(=O)c1c(C)[nH]c(C)c1C(=O)COc1ncnc2cc([N+](=O)[O-])ccc12	6.4	16.6	-8.3	50.3	10.7	66.1*
COc1ccc(N2CCCC2)c(NC(=O)COc2ccccc2)c1	-4.7	-7.9	-9.8	15.1	0.4	6.5
C[C@H](CO)N1C[C@H](C)[C@@H](CN(C)Cc2ccncc2)Oc2c(NS(=O)(=O)c3cn(C)cn3)cccc2C1=O	1.9	x	x	x	16.2	x
CCOC(=O)c1sc(NC(=O)CCN2CCCCCC2)c(C(=O)OCC)c1C	0.3	152.5	-9.3	-23.5	-6.0	193.4*
CCN(CC(=O)Nc1ccc(OC)cc1)CC(=O)Nc1cccc(C#N)c1	-4.1	12.4	5.5	-11.7	9.8	30.1
SMILES	Jurkat NFkB inh	HSF1 inhib	GPR7 antag	T cruzi repl	697 NFkB inh	HSF1 activator
Cc1ccsc1C(=O)C1CCCN(Cc2cccn2-c2ccc(Cl)cn2)C1 (stereo not given)	7.6	-4.7	39.5*	26.6	-13.8	-15.6
O=C(NCCCN1CCOCC1)c1cc(-c2ccc(O)cc2)on1	-11.8	1.4	-4.1	7.5	3.1	3.2
CCN(c1ccc(NC(=O)CCc2nc3sc4c(c3c(=O)[nH]2)CCCC4)cc1)C(C)C	16.1	1.4	x	31.2	4.4	16.6
CCNC(=S)N(Cc1ccco1)Cc1cc2cc3c(cc2[nH]c1=O)OCCO3	9.0	32.6	1.9	0.4	2.3	61.6*
Cc1ccccc1SCC(=O)Nc1cc(C(F)(F)F)ccc1N1CCOCC1	3.8	7.0	x	64.6*	-15.5	1.9
Cc1cccc(C)c1NC(=O)COC(=O)c1cccc2c1C(=O)c1ccccc1C2=O	-7.6	30.4	-5.3	9.7	-30.3	81.8*
N#Cc1ccsc1NC(=O)CSc1nnc(-c2ccccc2)o1	-17.0	52.4	2.0	2.3	-20.6	55.8*
Cc1cc[n+](CC[n+]2ccc(C)cc2)cc1	-14.2	-5.0	x	-14.4	7.1	-2.1
CCCn1nc([N+](=O)[O-])c(C(C#N)c2nc3ccccc3o2)c(Cl)c1=O (stereo not given)	-26.1	76.4	0.6	-15.5	-15.5	97.3*
COc1ccc(C(=O)CSc2nc(C)cc(=O)[nH]2)cc1C	-17.0	-76.4*	-10.2	6.7	-7.2	-80.7
CCCC(=O)N(Cc1cc2cccc(C)c2[nH]c1=O)c1ccccc1OC	-0.4	2.1	20.7*	-3.5	-20.0	3.9
COc1ccc(-c2cc(C3CCN(c4cc(Cl)nc(N)n4)CC3)[nH]n2)cc1	3.0	-7.9	7.2	22.6	-60.1	-17.1
CC(=O)Nc1sc(N/N=C/c2ccccc2)nc1-c1ccc(C)cc1	-6.5	4.0	-7.5	-8.4	-18.5	14.1
NNc1nc2c(-c3ccc(F)cc3)nnn2c2ccccc12	-137.0	42.7	-5.5	3.3	-169.6	34.3
Cn1c(SCc2ccccc2Cl)nc2ccccc21	-114.9	40.1	-9.3	-2.8	-122.6	93.1*
COc1ccc(-c2cc(C(=O)Nc3cc(C)nn3-c3ccccc3)no2)cc1	-1.8	-2.5	1.8	-11.1	15.2	28.6
CCN(CC)c1ccc(NC(=O)COc2ccc(N(C)S(=O)(=O)c3cccs3)cc2)cc1	0.3	4.7	-2.8	60.5*	-2.9	48.3
Cc1nn(-c2ccccc2)c(N)c1C(c1ccc(C(C)C)cc1)c1c(C)nn(-c2ccccc2)c1N	15.8	19.3	-1.6	30.4	-18.2	10.3
CC(C)(C)C1=CC(=O)C(=O)C(C(C)(C)C)=C1	2.1	11.8	-12.0	73.8*	-1.7	6.4
